ChEMBL document CHEMBL3297654, “Synthesis, antimicrobial and cytotoxic activities, and structure-activity relationships of gypsogenin derivatives against human cancer cells” (Eur J Med Chem, 2014)

What was measured:
HeLa [1] = assay: Induction of apoptosis in human HeLa cells at 0.5 uM after 48 hrs by Hoechst 33258/propidium iodide staining based phase contrast microscopic analysis; type: functional
In short: (§1)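 Cells in 48-well plates treated with 0.5, 10, 20 or 40 µM for 24 and 48 h. Values are read at 48 h, 20 µM for test agents and 0.5 µM for controls. Staining is Hoechst 33258/propidium iodide double staining with fluorescence microscopy. Blue nuclei are viable or early-to-mid apoptotic, and pink nuclei are late apoptotic or necrotic. Apoptosis and necrosis are scored from chromatin condensation as % of cells. Cells are grown at 37 °C in 5% CO2 in RPMI, DMEM or McCoy's 5A with 10–15% heat-inactivated FCS.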

HeLa [2] = assay: Induction of necrosis in human HeLa cells at 0.5 uM after 48 hrs by Hoechst 33258/propidium iodide staining based phase contrast microscopic analysis; type: functional; in short: as §1
SAOS-2 [3] = assay: Induction of apoptosis in human Saos2 cells at 0.5 uM after 48 hrs by Hoechst 33258/propidium iodide staining based phase contrast microscopic analysis; type: functional; in short: as §1
HT-29 [4] = assay: Antiproliferative activity against human HT-29 cells after 24 and 72 hrs by MTT assay; type: functional, cell-based
In short: (§2)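 ATCC human cell lines are kept in RPMI, DMEM or McCoy's 5A with 10–15% heat-inactivated FCS at 37 °C and 5% CO2. They are seeded at 1×10^4–1×10^5 cells/mL in 48-well plates and exposed to 0.5, 10, 20 or 40 µM. Viability is read by MTT (590 nm) at 24 and 72 h. Growth is expressed relative to untreated cells and IC50 is fitted, in triplicate.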

SAOS-2 [5] = assay: Induction of necrosis in human Saos2 cells at 0.5 uM after 48 hrs by Hoechst 33258/propidium iodide staining based phase contrast microscopic analysis; type: functional; in short: as §1
HL-60 [6] = assay: Induction of apoptosis in human HL60 cells at 0.5 uM after 48 hrs by Hoechst 33258/propidium iodide staining based phase contrast microscopic analysis; type: functional; in short: as §1
HT-29 [7] = assay: Induction of necrosis in human HT-29 cells at 0.5 uM after 48 hrs by Hoechst 33258/propidium iodide staining based phase contrast microscopic analysis; type: functional; in short: as §1
Caco-2 [8] = assay: Antiproliferative activity against human Caco2 cells after 24 and 72 hrs by MTT assay; type: functional, cell-based; in short: as §2
Caco-2 [9] = assay: Induction of necrosis in human Caco2 cells at 0.5 uM after 48 hrs by Hoechst 33258/propidium iodide staining based phase contrast microscopic analysis; type: functional; in short: as §1
MCF7 [10] = assay: Induction of apoptosis in human MCF7 cells at 0.5 uM after 48 hrs by Hoechst 33258/propidium iodide staining based phase contrast microscopic analysis; type: functional; in short: as §1
MCF7 [11] = assay: Induction of necrosis in human MCF7 cells at 0.5 uM after 48 hrs by Hoechst 33258/propidium iodide staining based phase contrast microscopic analysis; type: functional; in short: as §1
Caco-2 [12] = assay: Induction of apoptosis in human Caco2 cells at 0.5 uM after 48 hrs by Hoechst 33258/propidium iodide staining based phase contrast microscopic analysis; type: functional; in short: as §1
HL-60 [13] = assay: Antiproliferative activity against human HL60 cells after 24 and 72 hrs by MTT assay; type: functional, cell-based; in short: as §2
HL-60 [14] = assay: Induction of necrosis in human HL60 cells at 0.5 uM after 48 hrs by Hoechst 33258/propidium iodide staining based phase contrast microscopic analysis; type: functional; in short: as §1
HT-29 [15] = assay: Induction of apoptosis in human HT-29 cells at 0.5 uM after 48 hrs by Hoechst 33258/propidium iodide staining based phase contrast microscopic analysis; type: functional; in short: as §1
HeLa [16] = assay: Antiproliferative activity against human HeLa cells after 24 and 72 hrs by MTT assay; type: functional, cell-based; in short: as §2
[17] = Antiproliferative activity against human Saos2 cells after 24 and 72 hrs by MTT assay; type: functional, cell-based; settings: SAOS-2; in short: as §2
Micrococcus luteus = assay: Antimicrobial activity against Micrococcus luteus ATCC 9341 assessed as zone of inhibition at 30 mg for 24 hrs at 30 degC by disk diffusion test; type: functional; settings: ATCC 9341, 24 h, read-out: DIZ

In the case of `COc1cccc2c1C(=O)c1c(O)c3c(c(O)c1C2=O)C[C@@](O)(C(=O)CO)C[C@@H]3O[C@H]1C[C@H](N)[C@H](O)[C@H](C)O1` [DOXORUBICIN], the Activity (HeLa [1]) is reported as 2%, the Activity (HeLa [2]) is reported as 28% and the Activity (SAOS-2 [3]) is reported as 2%. For the same compound, the IC50 (HT-29 [4]) was 310 nM, the Activity (SAOS-2 [5]) was 34% and the Activity (HL-60 [6]) was 2%. The Activity (HT-29 [7]) was 49%, the IC50 (Caco-2 [8]) was 350 nM and the Activity (Caco-2 [9]) was 47%. The Activity (MCF7 [10]) was 1%, the Activity (MCF7 [11]) was 44% and the Activity (Caco-2 [12]) was 4%. For the same compound, the IC50 (HL-60 [13]) was 330 nM, the Activity (HL-60 [14]) was 45% and the Activity (HT-29 [15]) was 5%. It also gave an IC50 (HeLa [16]) of 340 nM and an IC50 [17] of 330 nM.

In the case of `O=C(N[C@H](CO)[C@H](O)c1ccc([N+](=O)[O-])cc1)C(Cl)Cl` [CHLORAMPHENICOL], the zone of inhibition at 30000 µg/disc (Micrococcus luteus) is reported as 25 mm.
